STAT1 activator = STAT1 signaling activators, primary screen, cell-based, HTS, luciferase reporter. NIH 3T3 STAT1-luciferase reporter, IFN-gamma, luminescence; 100% = IFN-gamma alone, no compound. activation (% of control), % at 5.5 µM. 200,000 tested, 2.6% active. AID 932, 2007;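 active = activation above the screen-wide mean activation plus 3 SD, cut at about 130% in these data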;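 note: raw ratio to IFN-gamma control signal so 100% means no change and 0% no light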
STAT3 blocker = IL-6 driven STAT3 reporter inhibitors, primary screen, U3A cells, luciferase, luminescence, MLSCN library. IL-6 STAT3-luciferase reporter; host cell line lacks STAT1. inhibition, % at 5.5 µM. 190,000 tested, 0.89% active;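 active = inhibition above the mean inhibition across all screened compounds plus 3 SD, cut at about 44% in these data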;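 note: 0% = DMSO only wells and 100% = 100 µM nifuroxazide control wells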
STAT3 act = IL-6 driven STAT3 reporter potentiators, primary screen, U3A cells, luciferase, luminescence, MLSCN library | IL-6 STAT3-luciferase reporter; 100% = signal with IL-6 EC80 alone | activation (% of control), % at 5.6 µM | 190,000 tested, 0.91% active;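 active = activation above the screen-wide mean of compound activation plus 3 SD, cut at about 130% in these data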;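 note: 0% = background luminescence of wells with medium and substrate only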
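Assay system – human STAT1-deficient U3A cells with stable STAT3-luciferase reporter · Also added – IL-6 (33 ng/mL) · Schedule – compound 1 h, then IL-6 6 h at 37 °C · Technique – reporter luminescence signal · Evaluation – % activation versus median of IL-6-stimulated wells · Benchmarks – IL-6-only wells as 100% reference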
STAT1 blocker = STAT1 signaling inhibitors, primary screen, cell-based, HTS, luciferase reporter. NIH 3T3 STAT1-luciferase reporter, IFN-gamma, luminescence. inhibition, % at 5.5 µM. 200,000 tested, 0.35% active;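 active = inhibition above a set limit, the mean inhibition across all tested compounds plus 3 SD, cut at about 34% in these data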;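 note: 0% = IFN-gamma with DMSO and 100% = IFN-gamma with 300 µM nifuroxazide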
APP 5'UTR act = activators of APP 5'UTR luciferase reporter, primary screen, SH-SY5Y cells; SH-SY5Y APP 5'UTR luciferase reporter, luminescence; zero percent = DMSO vehicle wells; 190,000 tested, 1% active; activation, % at 2 µM;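 active = activation above a set limit, based on mean plus 3 SD of controls, cut at about 140% in these data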
NF-kB expr up = activators of NF-kB expression in neurons, primary screen, cell-based, HTS; AID 1239, 2008; human neuronal cells, NF-kB reporter expression; active compounds read high; fold change at 12.5 µM; 190,000 tested, 1.6% active; in the data active = fold change above about 3.3
The depositor's hits bear a star; / = no result shown. Only some compounds are listed: those with a hit (about 4.9% of all), similar ones and a draw of the others.

SMILES | STAT1 activator | STAT3 blocker | STAT3 act | STAT1 blocker | APP 5'UTR act | NF-kB expr up
Cc1ccc(NC(=O)Nc2ccc3c(c2)OCO3)nc1 | 148.6* | 3.8 | 96.8 | -51.7 | 102.7 | 3.97*
CC1=C(C(=O)Nc2ccccc2C(F)(F)F)C(c2sccc2C)NC(=S)N1 (configuration not stated) | 94.1 | 5.2 | 97.7 | 5.6 | -13.8 | 1.23
CCS(=O)(=O)N1Cc2ccccc2CC1C(=O)Nc1nccs1 (configuration not stated) | 132.6* | -21.0 | 118.2 | -36.4 | 81.2 | 1.66
N#CC1(c2ccccc2)CCC(=NO)CC1 (configuration not stated) | 91.6 | -0.8 | 99.4 | 9.1 | 0.5 | 1.16
Cc1ccc(OCC(=O)NC(=S)Nc2ccc(Br)cn2)cc1C | 98.5 | -6.0 | 107.1 | -0.3 | 22.8 | 1.03
Cc1ccc(-n2nc3ccc(NC(=O)c4ccc5c(c4)OCO5)cc3n2)cc1 | 103.8 | -8.2 | 109.5 | -4.2 | 8.5 | 1.23
O=C(NC(=S)NCc1cccnc1)c1cc2ccccc2o1 | 104.7 | 10.0 | 95.6 | -3.2 | -14.6 | 1.19
CC1(C)CC(=O)C2=C(C1)N1C(=C(C#N)C2c2ccc(Cl)cc2)N=C(N)c2ccccc21 (configuration not stated) | 105.3 | -33.8 | 129.0 | -5.8 | 0.9 | 0.49
COc1ccccc1CCc1nnc(CCC(=O)NC(C)Cn2nc(C)cc2C)o1 (configuration not stated) | 102.3 | -3.2 | 104.8 | -1.9 | -11.6 | 1.07
O=c1c2cnn(-c3ccccc3)c2nc(-c2ccco2)n1-c1ccccc1 | 103.3 | 30.1 | 78.4 | -3.6 | 10.7 | 0.45
COc1cc(OC)cc(C(=O)Nc2nc3ccc(S(C)(=O)=O)cc3s2)c1 | 103.0 | 13.7 | 92.1 | -3.3 | 37.2 | 0.78
CCc1ccc2[nH]c(=O)c(CN(CCN(CC)CC)C(=S)NCc3ccco3)cc2c1 | 112.1 | -5.9 | 108.2 | -15.3 | -7.3 | 0.77
O=C(Nc1nc2ccc([N+](=O)[O-])cc2s1)C1CCCO1 (configuration not stated) | 136.2* | 11.2 | 92.2 | -37.8 | 61.6 | 2.25
Cc1cc(=O)n2nc(-c3ccc(C(F)(F)F)cc3)sc2n1 | 129.3* | 11.9 | 93.6 | -31.7 | -1.8 | 1.4
Cc1[nH]c2ccccc2c1C1=NNC(=Nc2ccc(F)cc2)SC1 | 101.1 | -5.1 | 103.0 | -1.2 | 0.6 | 0.85
O=C(NC1=NCCS1)c1ccc([N+](=O)[O-])cc1Cl | 104.4 | 8.9 | 97.2 | -4.8 | 3.9 | 1.37
CC(C)C(NC(=O)c1ccc(F)cc1)C(=O)Nc1cccnc1 (configuration not stated) | 98.2 | 1.6 | 105.4 | 1.6 | 5.5 | 1.18
CCN(C(=O)CN1CCN(c2ccccc2F)CC1)c1c(N)n(Cc2ccccc2)c(=O)[nH]c1=O | 98.8 | -19.7 | 129.2 | -0.5 | 8.5 | 1.32
CC(Oc1ccc(Cl)cc1Cl)c1nc(-c2ccc(NC(=O)c3ccccn3)cc2)no1 (configuration not stated) | 128.7* | 34.8 | 74.0 | -32.2 | 146.9* | 1.3
CSCCNC(=O)c1ccc(C(C)(C)C)cc1 | 98.0 | 3.9 | 99.0 | 2.1 | -5.3 | 5.36*
Cc1nc2ccccn2c1C(=O)Nc1ccc(Cl)cc1 | 140.3* | 10.5 | 91.5 | -42.9 | 35.1 | 2.25
CC(C)(C)C(=O)CSc1nnc(Nc2ccccc2)s1 | 130.2* | -9.9 | 112.8 | -34.8 | 16.4 | 1.84
C/C(=N/NS(=O)(=O)c1ccccc1)c1ccc(NC(=O)C2CC2)cc1 | 108.0 | 3.5 | 100.7 | -10.5 | -3.5 | 0.98
Cc1ccc(/C=N/Nc2cccc3cccnc23)c(O)c1 | 103.6 | -27.2 | 131.9 | -3.9 | 93.4 | 7.48*
COCC1CCN(Cc2nc(-c3cccs3)no2)C1 (configuration not stated) | 134.8* | 4.8 | 101.2 | -37.4 | 48.9 | /
SMILES | STAT1 activator | STAT3 blocker | STAT3 act | STAT1 blocker | APP 5'UTR act | NF-kB expr up
CC1CCN(c2ccc(C(=O)NCCc3ccccc3)cn2)CC1 | 132.3* | -8.5 | 110.8 | -32.7 | 31.0 | 1.59
CC(=O)N(/N=C1\Sc2ccccc2C1=O)c1cccc(C)c1 | 127.0 | -8.0 | 110.6 | -29.5 | 136.2* | 7.08*
COc1ccc(C(=O)N/N=C(\c2ccccc2)c2ccccn2)cc1 | 100.5 | 7.2 | 93.8 | -0.6 | -77.9 | 3.16
Cc1ccc(N(CC(O)CON=C2c3ccccc3-c3ccccc32)S(C)(=O)=O)cc1 (configuration not stated) | 90.5 | 1.0 | 104.4 | 10.3 | 12.1 | 0.53
COc1cc(NC(=O)N[C@H](C(=O)O)C(C)C)cc(OC)c1 | 97.6 | -1.7 | 105.1 | 2.6 | -1.0 | 0.98
O=C(/C=C/c1ccco1)Nc1ccc2c(c1)OCCO2 | 102.9 | 41.1 | 69.1 | -5.2 | 155.9* | 9.17*
O=C(NC(=S)Nc1nc2ccccc2s1)c1ccco1 | 130.1* | -48.1 | 145.6* | -33.3 | 142.8* | 0.82
O=C(NCc1ccccc1)Nc1cccn(Cc2cccc(F)c2)c1=O | 102.7 | -3.9 | 101.0 | -3.0 | 18.4 | 0.92
COc1ccc(OC)c(NS(=O)(=O)Cc2ccccc2)c1 | 105.5 | 7.8 | 98.2 | -6.1 | -5.3 | 0.92
Cc1ccc(NC(=O)c2ccco2)cc1C | 131.7* | 10.8 | 97.2 | -34.8 | 105.0 | 2.38
Cc1cc(C(=O)COC(=O)C2COc3ccccc3O2)c(C)n1CC1CCCO1 (configuration not stated) | 99.3 | 6.3 | 99.6 | 0.8 | 11.9 | 1.32
Cc1ccc(NC(=O)N2CCN(Cc3ccc4c(c3)OCO4)CC2)cc1 | 102.8 | 10.6 | 96.6 | -3.0 | -1.1 | 0.98
COCC(C)n1c(C)cc(C(=O)COC(=O)c2n[nH]c3ccccc23)c1C (configuration not stated) | 115.8 | 19.8 | 86.8 | -17.1 | 143.0* | 0.7
O=c1c2c(nc3cc(-c4cccc(Cl)c4)[nH]n13)CCC2 | 135.0* | 5.8 | 98.1 | -38.9 | 143.1* | 5.44*
Nc1nnc(-c2cc3c(ccc4ccccc43)oc2=O)s1 | 125.3 | 4.5 | 99.3 | -29.7 | -2.7 | 0.95
CS(=O)(=O)c1ccc2nc(NC(=O)c3ccco3)sc2c1 | 130.6* | 12.5 | 93.9 | -34.1 | 63.9 | 2.29
O=C(N/N=C/C(Br)=C/c1ccccc1)c1cccs1 | 148.5* | 15.3 | 90.5 | -54.5 | 146.7* | 7.5*
CCCCCC(=O)Nc1nc2ccccc2[nH]1 | 129.4* | -3.3 | 104.9 | -31.8 | 67.7 | 2.66
NNC(=O)c1ccc(COc2cccc3ccccc23)cc1 | 104.9 | 2.3 | 94.6 | -5.4 | 12.6 | 0.81
Cn1c(SCc2ccc(C#N)cc2Cl)nc2ccccc21 | 145.2* | 10.7 | 91.5 | -49.9 | 187.1* | 5.32*
Cn1cccc1C(=O)C(=O)Nc1cccc(Cl)c1Cl | 147.0* | -70.6 | 156.7* | -52.6 | 34.9 | 3.64*
O=C(NNC1=C(C(=O)C(F)(F)F)CCC1)c1ccccc1Cl | 104.2 | 8.8 | 90.4 | -4.6 | 5.6 | 0.98
Cc1ccc(SCc2cc(-c3ccc(Cl)cc3)no2)cc1 | 101.8 | 4.6 | 100.9 | -2.0 | / | 1.18
COc1cc2ncnc(NCc3ccc(C)cc3)c2cc1OC | 94.0 | 7.0 | 99.0 | 6.6 | -1.2 | 0.99
COc1ccc(C(C)(C)C)cc1NC(=O)CNc1cccc2ccccc12 | 97.4 | -40.0 | 135.6* | 2.9 | -2.6 | 0.93

Screens deposited in PubChem BioAssay by several laboratories.
